The list is not random: actives were taken first. Their share in the collection is about 1.9%.
MC4R barr agon – MC4R agonists recruiting beta-arrestin, primary screen, cell-based, luminescence, agonist arm of biased-ligand search | 360,000 tested, 0.98% active | activation, % at 8.9 µM | U2OS MC4R beta-arrestin complementation; percent of melanotan II response, DMSO zero | Melanocortin receptor 4 (Homo sapiens), P32245;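 active means activation above a per-plate cutoff, the mean activation of sample wells on that plate plus 3 SD, cut at about 8% in these data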
NOD2 RIPK2 PPI – NOD2-RIPK2 binding disruptors in cells, primary screen, fluorescence, CHO cells, BLA complementation; CCF4 ratio; inhibition, % at 4.98 µM; 360,000 tested, 0.38% active; AID 624267, 2012; in the data active means inhibition above about 21%;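 further: 0% = vehicle only and 100% = reference blocker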
Target sequence (O43353 whole entry, looked up): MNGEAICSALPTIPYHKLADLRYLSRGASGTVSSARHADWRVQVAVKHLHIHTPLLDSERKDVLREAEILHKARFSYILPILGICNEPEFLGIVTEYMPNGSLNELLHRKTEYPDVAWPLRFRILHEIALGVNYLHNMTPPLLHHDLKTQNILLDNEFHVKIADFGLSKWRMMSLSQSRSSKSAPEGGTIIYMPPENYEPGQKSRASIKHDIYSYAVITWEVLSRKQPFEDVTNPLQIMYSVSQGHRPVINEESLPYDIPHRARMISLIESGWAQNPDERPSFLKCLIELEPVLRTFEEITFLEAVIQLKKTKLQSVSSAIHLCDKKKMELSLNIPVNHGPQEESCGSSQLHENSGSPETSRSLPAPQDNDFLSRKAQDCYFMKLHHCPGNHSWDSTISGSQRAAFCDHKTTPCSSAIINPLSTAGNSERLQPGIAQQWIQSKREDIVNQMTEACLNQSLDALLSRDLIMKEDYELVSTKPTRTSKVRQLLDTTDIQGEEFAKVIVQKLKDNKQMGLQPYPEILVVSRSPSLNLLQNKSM
TLR9-MyD88 inh – inhibitors of TLR9-MyD88 association in cells, primary screen, cell-based, CHO, BLA complementation, fluorescence. Toll-like receptor 9 (Homo sapiens) + Myeloid differentiation primary response protein …. CCF4 FRET ratio. inhibition, % at 4.98 µM. 340,000 tested, 0.21% active;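 active means inhibition above the mean over all tested compounds plus 3 SD, cut at about 21% in these data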;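 further: 0% = DMSO only wells and 100% = clavulanate BLA inhibitor control wells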
NTR1 ag – agonists of human NTR1, primary screen, imaging, U2OS cells, beta-arrestin-GFP, high content; NTR1-U2OS beta-arrestin-GFP spot imaging, agonist mode; activation, % at 20 µM; 330,000 tested, 0.17% active; AID 493036, 2011;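 active means activation at or above 40% of the spot to cytoplasm intensity ratio, with at least 20 cells analyzed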;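 further: 0% = DMSO without peptide and 100% = 100 nM NTR1 peptide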
MC4R antag cAMP – MC4R antagonists of cAMP signaling, primary screen, cell-based, TR-FRET, antagonist arm of biased-ligand search; MC4R-expressing cells, MTII-stimulated cAMP, LANCE TR-FRET; 360,000 tested, 0.48% active; Melanocortin receptor 4 (Homo sapiens), P32245; inhibition, % at 6.5 µM;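 active means inhibition above its plate's cutoff, the mean of tested wells on that plate plus 3 SD, cut at about 29% in these data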;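 further: 0% = Melanotan II alone and 100% = Melanotan II plus saturating MCL0020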
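System – human MC4R-expressing U2OS cells · Also added – Melanotan II · Dosing – one concentration, 6.5 µM nominal · Timing – 30-min compound, 1-h challenge, 1-h detection, room temperature · Measured by – Eu-cAMP/anti-cAMP TR-FRET, emission 671 nm · Replicates – singlicate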
TLR4-MyD88 BLA – inhibitors of TLR4-MyD88 association in cells, primary screen, cell-based, HeLa CL3-4, BLA complementation, FRET ratio; Toll-like receptor 4 (Homo sapiens) + Myeloid differentiation primary response protein …; HeLa CL3-4 TLR4/MyD88 BLA complementation; inhibition, % at 8.4 µM; 200,000 tested, 0.18% active; in the data active means inhibition above about 25%;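 further: 0% = vehicle and 100% = reference inhibitor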
MC4R barr conf – MC4R beta-arrestin agonists, retest, confirmation, cell-based, luminescence, U2OS | U2OS MC4R beta-arrestin recruitment; scaled DMSO 0%, Melanotan II 100% | shares compounds with MC4R barr agon | 2,400 tested, 31% active | AID 602192, 2012 | activation, % at 8.9 µM;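 active means mean activation across replicates above the hit cutoff set in the earlier primary screen, cut at about 8% in these data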
MOR-DOR barr ag – agonists of MOR-DOR heterodimerization, counter-screen for MC4R biased agonist project, cell-based, luminescence; shares compounds with MC4R barr agon; U2OS PathHunter beta-arrestin, beta-gal luminescence; percent of deltorphin B response, DMSO zero; activation, % at 9.2 µM; 2,400 tested, 5.8% active; AID 602194, 2012;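 active means mean activation across replicates exceeds the hit threshold derived in the earlier primary screen, cut at about 18% in these data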;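 further: 100% = deltorphin B at 0.9 µM final and 0% = DMSO alone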
Active calls of the source: *; . = no result shown.

SMILES	MC4R barr agon	NOD2 RIPK2 PPI	TLR9-MyD88 inh	NTR1 ag	MC4R antag cAMP	TLR4-MyD88 BLA	MC4R barr conf	MOR-DOR barr ag
CN(C)CCCN(C(=O)/C=C/c1cccs1)c1nc2ccc(F)cc2s1	10*	10	-1	-1	-7	-5	16*	8
Cc1cc(C)nc(N2CCC(C(=O)Nc3cccc(C(F)(F)F)c3)CC2)n1	14*	-1	3	2	1	-20	0	6
COc1ccc(C(=O)Nc2ccc(N3CCCCC3)cc2)cc1Br	13*	10	-17	3	-2	-10	2	8
Cc1cc(-n2c(SCC(=O)NCc3cccs3)nc3n[nH]c(C)c3c2=N)ccc1Cl	13*	2	2	6	17	-7	5	7
CC(=O)c1cccc(CN2CCN(Cc3ccc(C)cc3)C(CCO)C2)c1 (stereo not drawn)	0	-4	6	-2	13	0	.	.
CN1OCC(S(=O)(=O)c2ccccc2)C1c1ccccc1 (stereo not drawn)	-2	-4	0	-1	4	0	.	.
COc1cc(C(F)(F)F)nc2ccc(C#CCOC(=O)Nc3ccccc3)cc12	14*	-8	-2	4	6	.	6	6
CC1(C)CC[C@]2(CO)CC[C@]3(C)C(=CCC4[C@@]5(C)CC[C@H](O)[C@@](C)(CO)C5CC[C@]43C)[C@@H]2C1 (stereo partly drawn)	11*	8	-1	8	5	.	15*	3
Cn1c(CNC(=O)c2ccc(Cl)c(Cl)c2)nnc1SCC(=O)Nc1sc2c(c1C#N)CCCC2	11*	-6	0	12	5	-9	11*	3
COCCCNC(=O)c1c(NC(=O)C2COc3ccccc3O2)sc2c1CCCC2 (stereo not drawn)	11*	-16	-6	1	5	0	1	3
O=C(NCCCN1CCOCC1)c1ccc2c(=O)n(Cc3ccc(Cl)cc3)c(=S)[nH]c2c1	0	3	0	2	20	.	.	.
COCCCN1C(=O)C(CC(=O)NC2CC2)CC(C(=O)N2CCOCC2)=C1C (stereo not drawn)	.	-8	.	.	.	.	.	.
C=CCc1ccc(O)c(-c2cc(CC=C)ccc2O)c1	9.7*	-8	4	2	7	2	5	9
Cc1cc(CNC(=O)COC(=O)c2ccc(Cl)c(N)c2)cc(C)c1O	2	-6	9	-1	0	.	.	.
Cc1onc(-c2ccccc2)c1NC(=O)OC(C)c1cccnc1 (stereo not drawn)	-3	1	3	.	7	.	.	.
Cc1ccccc1OCC(=O)NC(=S)Nc1cccc2cc(O)ccc12	16*	11	4	32	6	.	23*	9
CC(C)(C)C1CCC(C(=O)Nc2ccccc2)CC1 (stereo not drawn)	10*	-4	-6	2	-5	-7	2	6
CN(CCOc1ccccc1)C(=O)CNC(=O)c1ccc(C(C)(C)C)cc1	-2	2	-5	4	-4	.	.	.
Cc1ccccc1N(C(=O)Cc1c[nH]c2ccccc12)C(C(=O)NC1CCCCC1)c1ccco1 (stereo not drawn)	21*	0	5	0	-5	-5	6	11
O=C(NCc1ccncc1)c1cc(C(=O)C2CC2)c[nH]1	-2	-15	-2	0	1	-4	.	.
Cc1[nH]ccc2cc3nc4ccccc4c3cc12	-1	-1	-12	.	1	.	.	.
O=C(c1cc2ccccc2oc1=O)N(Cc1cccc(Br)c1)C1CCS(=O)(=O)C1 (stereo not drawn)	0	7	-3	1	4	.	.	.
O=C(c1ccc(S(=O)(=O)NCc2ccco2)cc1)N1CCN(c2ccc(F)cc2)CC1	-1	1	-3	1	-4	.	.	.
Cc1ccc(C2CC(=O)NC(SCCC(C)C)=C2C#N)cc1 (stereo not drawn)	9.6*	5	-9	2	5	2	2	4
COc1cccc(-c2cnc3c(NC=O)cc(-c4ccc(O)c(OC)c4)cn23)c1	30*	-6	.	.	-5	.	30*	4
SMILES	MC4R barr agon	NOD2 RIPK2 PPI	TLR9-MyD88 inh	NTR1 ag	MC4R antag cAMP	TLR4-MyD88 BLA	MC4R barr conf	MOR-DOR barr ag
NC(=S)NNc1cc(Cl)cc(Cl)c1	0	6	1	1	-10	-1	.	.
CCOc1ccc(-n2c(SCC(=O)Nc3ccc(Br)cc3)nc3n[nH]c(C)c3c2=N)cc1	17*	-4	5	2	2	0	4	9
COc1cccc(Nc2nc(C(N)Cc3ccc(Cl)cc3)cs2)n1 (stereo not drawn)	15*	-3	.	.	-6	.	8.4*	9
N#Cc1c(NC(=O)c2cccc(S(=O)(=O)Nc3ccc(C(=O)O)cc3)c2)sc2c1CCCC2	-1	-10	-2	-1	14	.	.	.
Cc1ccc(Cl)cc1N1CCN(S(=O)(=O)c2ccc3[nH]c(=O)ccc3c2)CC1	10*	-8	-1	3	7	.	11*	4
COc1ccc(OCC(=O)Nc2cccc(-c3nc4ccccc4o3)c2)cc1	19*	4	3	7	8	0	5	4
CNCCCOc1ccc(Cl)cc1C(C)(C)C	-1	7	-2	3	-1	-3	.	.
COC(=O)c1c(NC(=O)CSc2ncnc3ccccc23)sc(C)c1C	15*	-8	-3	36	-4	.	2	2
CCOc1ccc(-c2nc3scc(-c4cccs4)c3c(=O)[nH]2)cc1	28*	-12	-3	5	-2	-8	12*	2
Cc1cc(NC(=O)COC(=O)Cn2[nH]c(=O)c3ccccc3c2=O)c([N+](=O)[O-])cc1C	-2	-7	-2	1	0	.	.	.
C=CCn1c(=O)n(C(=O)OCC)c2cc(Br)ccc21	-1	0	-1	-1	15	8	.	.
O=C(CN(Cc1ccccc1)S(=O)(=O)c1cccc(C(F)(F)F)c1)NC1CCCCC1	12*	4	-11	3	4	-3	0	5
CCC(CO)Nc1ccn2nc(-c3cccc(Cl)c3)cc2n1 (stereo not drawn)	0	-1	.	.	7	.	.	.
N#C/C(=C\c1ccc[nH]1)C(=O)Nc1ccccc1Cl	12*	-4	3	-1	11	.	0	14
